Calls of active or inactive are those of the source. The calls are words filed in the database; no cut-off is given here.
Legend:
[1] = target: Casein kinase I isoform gamma-3 (Homo sapiens) (UniProt Q9Y6M4); assay: Inhibition of CSNK1G3 assessed as residual activity at 10 uM relative to control
Outline: (§1)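 Competition kinase-binding assay (KINOMEscan) across a non-redundant panel of 329 kinases beyond the radiometric panel; residual binding expressed relative to control.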

[2] = target: Dual specificity protein kinase CLK4 (Homo sapiens) (UniProt Q9HAZ1); assay: Inhibition of CLK4 assessed as residual activity at 10 uM relative to control; outline: as §1
[3] = target: Tyrosine-protein kinase Lck (Homo sapiens) (UniProt P06239); assay: Inhibition of Lck assessed as residual activity at 1 uM
[4] = target: T1, Ephrin type-B receptor 3 (Homo sapiens) (UniProt P54753); assay: Inhibition of EPH-B3 assessed as residual activity at 1 uM
T1 sequence (whole entry): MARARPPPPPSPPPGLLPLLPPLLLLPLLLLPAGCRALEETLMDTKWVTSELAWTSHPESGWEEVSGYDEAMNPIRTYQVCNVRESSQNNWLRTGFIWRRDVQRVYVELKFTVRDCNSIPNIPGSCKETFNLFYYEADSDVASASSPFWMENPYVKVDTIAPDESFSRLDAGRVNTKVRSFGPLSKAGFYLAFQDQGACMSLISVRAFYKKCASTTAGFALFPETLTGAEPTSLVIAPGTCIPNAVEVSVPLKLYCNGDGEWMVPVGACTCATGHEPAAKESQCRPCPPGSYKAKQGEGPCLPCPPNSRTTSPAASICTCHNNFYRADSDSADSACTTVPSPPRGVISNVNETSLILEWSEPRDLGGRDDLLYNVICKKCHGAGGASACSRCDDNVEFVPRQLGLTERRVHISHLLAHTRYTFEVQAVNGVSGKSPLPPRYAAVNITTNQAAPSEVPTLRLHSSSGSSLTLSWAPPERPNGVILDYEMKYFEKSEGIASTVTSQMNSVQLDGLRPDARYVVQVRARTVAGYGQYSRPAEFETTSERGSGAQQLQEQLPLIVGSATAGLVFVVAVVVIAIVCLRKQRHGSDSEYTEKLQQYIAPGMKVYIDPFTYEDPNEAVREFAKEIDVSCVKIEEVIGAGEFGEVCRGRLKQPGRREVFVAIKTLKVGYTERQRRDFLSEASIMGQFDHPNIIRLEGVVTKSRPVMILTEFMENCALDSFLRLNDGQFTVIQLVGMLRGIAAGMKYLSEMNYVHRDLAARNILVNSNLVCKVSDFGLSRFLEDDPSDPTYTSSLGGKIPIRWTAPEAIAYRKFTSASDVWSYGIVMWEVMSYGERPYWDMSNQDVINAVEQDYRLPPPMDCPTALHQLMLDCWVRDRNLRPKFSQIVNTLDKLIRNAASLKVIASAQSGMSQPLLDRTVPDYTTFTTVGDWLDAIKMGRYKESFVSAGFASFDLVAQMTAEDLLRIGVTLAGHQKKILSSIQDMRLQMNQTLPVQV
Outline: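 Standard radioactivity-based enzymatic kinase assays on a 131-kinase panel run by the Dundee profiling service; residual kinase activity recorded.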

[5] = target: MAP/microtubule affinity-regulating kinase 3 (Homo sapiens) (UniProt P27448); assay: Inhibition of MARK3 assessed as residual activity at 10 uM relative to control
[6] = target: Receptor-interacting serine/threonine-protein kinase 2 (Homo sapiens) (UniProt O43353); assay: Inhibition of RIPK2 assessed as residual activity at 10 uM relative to control
[7] = target: Tyrosine-protein kinase receptor UFO (Homo sapiens) (UniProt P30530); assay: Inhibition of AXL assessed as residual activity at 10 uM relative to control
[8] = target: Aurora kinase C (Homo sapiens) (UniProt Q9UQB9); assay: Inhibition of AURKC assessed as residual activity at 10 uM relative to control
[9] = target: Misshapen-like kinase 1 (Homo sapiens) (UniProt Q8N4C8); assay: Inhibition of MINK1 assessed as residual activity at 10 uM
[10] = target: T2, Serine/threonine-protein kinase STK11 (Homo sapiens) (UniProt Q15831); assay: Inhibition of LKB1 assessed as residual activity at 10 uM
T2 sequence (whole entry): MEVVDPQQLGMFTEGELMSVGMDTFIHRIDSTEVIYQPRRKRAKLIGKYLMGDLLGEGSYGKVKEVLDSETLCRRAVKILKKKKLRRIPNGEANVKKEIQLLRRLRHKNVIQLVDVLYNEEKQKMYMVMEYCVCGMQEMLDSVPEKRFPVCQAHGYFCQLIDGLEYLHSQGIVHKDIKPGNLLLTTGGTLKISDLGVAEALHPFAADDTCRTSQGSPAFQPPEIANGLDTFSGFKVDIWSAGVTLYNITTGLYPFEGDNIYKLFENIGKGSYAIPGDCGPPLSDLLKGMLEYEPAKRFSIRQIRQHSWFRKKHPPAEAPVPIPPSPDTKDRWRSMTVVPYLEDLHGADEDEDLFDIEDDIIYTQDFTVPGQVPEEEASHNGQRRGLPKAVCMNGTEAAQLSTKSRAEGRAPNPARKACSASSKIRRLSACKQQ

[11] = target: Mitogen-activated protein kinase 1 (Homo sapiens) (UniProt P28482); assay: Inhibition of ERK2 assessed as residual activity at 10 uM
Outline: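 Radioactivity-based enzymatic activity assay of the named kinase, run as part of a 131-kinase specificity panel at the National Centre for Protein Kinase Profiling (Dundee). Residual activity was read at the stated single inhibitor concentration.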

Mus musculus = assay: Oral bioavailability in Swiss albino mouse at 10 mg/kg; format: ADME, organism-based; settings: in vivo
[12] = target: Tyrosine-protein kinase ZAP-70 (Homo sapiens) (UniProt P43403); assay: Inhibition of ZAP70 assessed as residual activity at 1 uM
[13] = target: Cyclin-dependent kinase 17 (Homo sapiens) (UniProt Q00537); assay: Inhibition of PCTK2 assessed as residual activity at 10 uM relative to control
[14] = target: Serine/threonine-protein kinase 3 (Homo sapiens) (UniProt Q13188); assay: Inhibition of MST2 assessed as residual activity at 10 uM relative to control
[15] = target: Leucine-rich repeat serine/threonine-protein kinase 2 (Homo sapiens) (UniProt Q5S007); settings: HEK293, 0.3 to 1 uM
Chain of Leucine-rich repeat serine/threonine-protein kinase 2 (Homo sapiens) (Q5S007 whole entry): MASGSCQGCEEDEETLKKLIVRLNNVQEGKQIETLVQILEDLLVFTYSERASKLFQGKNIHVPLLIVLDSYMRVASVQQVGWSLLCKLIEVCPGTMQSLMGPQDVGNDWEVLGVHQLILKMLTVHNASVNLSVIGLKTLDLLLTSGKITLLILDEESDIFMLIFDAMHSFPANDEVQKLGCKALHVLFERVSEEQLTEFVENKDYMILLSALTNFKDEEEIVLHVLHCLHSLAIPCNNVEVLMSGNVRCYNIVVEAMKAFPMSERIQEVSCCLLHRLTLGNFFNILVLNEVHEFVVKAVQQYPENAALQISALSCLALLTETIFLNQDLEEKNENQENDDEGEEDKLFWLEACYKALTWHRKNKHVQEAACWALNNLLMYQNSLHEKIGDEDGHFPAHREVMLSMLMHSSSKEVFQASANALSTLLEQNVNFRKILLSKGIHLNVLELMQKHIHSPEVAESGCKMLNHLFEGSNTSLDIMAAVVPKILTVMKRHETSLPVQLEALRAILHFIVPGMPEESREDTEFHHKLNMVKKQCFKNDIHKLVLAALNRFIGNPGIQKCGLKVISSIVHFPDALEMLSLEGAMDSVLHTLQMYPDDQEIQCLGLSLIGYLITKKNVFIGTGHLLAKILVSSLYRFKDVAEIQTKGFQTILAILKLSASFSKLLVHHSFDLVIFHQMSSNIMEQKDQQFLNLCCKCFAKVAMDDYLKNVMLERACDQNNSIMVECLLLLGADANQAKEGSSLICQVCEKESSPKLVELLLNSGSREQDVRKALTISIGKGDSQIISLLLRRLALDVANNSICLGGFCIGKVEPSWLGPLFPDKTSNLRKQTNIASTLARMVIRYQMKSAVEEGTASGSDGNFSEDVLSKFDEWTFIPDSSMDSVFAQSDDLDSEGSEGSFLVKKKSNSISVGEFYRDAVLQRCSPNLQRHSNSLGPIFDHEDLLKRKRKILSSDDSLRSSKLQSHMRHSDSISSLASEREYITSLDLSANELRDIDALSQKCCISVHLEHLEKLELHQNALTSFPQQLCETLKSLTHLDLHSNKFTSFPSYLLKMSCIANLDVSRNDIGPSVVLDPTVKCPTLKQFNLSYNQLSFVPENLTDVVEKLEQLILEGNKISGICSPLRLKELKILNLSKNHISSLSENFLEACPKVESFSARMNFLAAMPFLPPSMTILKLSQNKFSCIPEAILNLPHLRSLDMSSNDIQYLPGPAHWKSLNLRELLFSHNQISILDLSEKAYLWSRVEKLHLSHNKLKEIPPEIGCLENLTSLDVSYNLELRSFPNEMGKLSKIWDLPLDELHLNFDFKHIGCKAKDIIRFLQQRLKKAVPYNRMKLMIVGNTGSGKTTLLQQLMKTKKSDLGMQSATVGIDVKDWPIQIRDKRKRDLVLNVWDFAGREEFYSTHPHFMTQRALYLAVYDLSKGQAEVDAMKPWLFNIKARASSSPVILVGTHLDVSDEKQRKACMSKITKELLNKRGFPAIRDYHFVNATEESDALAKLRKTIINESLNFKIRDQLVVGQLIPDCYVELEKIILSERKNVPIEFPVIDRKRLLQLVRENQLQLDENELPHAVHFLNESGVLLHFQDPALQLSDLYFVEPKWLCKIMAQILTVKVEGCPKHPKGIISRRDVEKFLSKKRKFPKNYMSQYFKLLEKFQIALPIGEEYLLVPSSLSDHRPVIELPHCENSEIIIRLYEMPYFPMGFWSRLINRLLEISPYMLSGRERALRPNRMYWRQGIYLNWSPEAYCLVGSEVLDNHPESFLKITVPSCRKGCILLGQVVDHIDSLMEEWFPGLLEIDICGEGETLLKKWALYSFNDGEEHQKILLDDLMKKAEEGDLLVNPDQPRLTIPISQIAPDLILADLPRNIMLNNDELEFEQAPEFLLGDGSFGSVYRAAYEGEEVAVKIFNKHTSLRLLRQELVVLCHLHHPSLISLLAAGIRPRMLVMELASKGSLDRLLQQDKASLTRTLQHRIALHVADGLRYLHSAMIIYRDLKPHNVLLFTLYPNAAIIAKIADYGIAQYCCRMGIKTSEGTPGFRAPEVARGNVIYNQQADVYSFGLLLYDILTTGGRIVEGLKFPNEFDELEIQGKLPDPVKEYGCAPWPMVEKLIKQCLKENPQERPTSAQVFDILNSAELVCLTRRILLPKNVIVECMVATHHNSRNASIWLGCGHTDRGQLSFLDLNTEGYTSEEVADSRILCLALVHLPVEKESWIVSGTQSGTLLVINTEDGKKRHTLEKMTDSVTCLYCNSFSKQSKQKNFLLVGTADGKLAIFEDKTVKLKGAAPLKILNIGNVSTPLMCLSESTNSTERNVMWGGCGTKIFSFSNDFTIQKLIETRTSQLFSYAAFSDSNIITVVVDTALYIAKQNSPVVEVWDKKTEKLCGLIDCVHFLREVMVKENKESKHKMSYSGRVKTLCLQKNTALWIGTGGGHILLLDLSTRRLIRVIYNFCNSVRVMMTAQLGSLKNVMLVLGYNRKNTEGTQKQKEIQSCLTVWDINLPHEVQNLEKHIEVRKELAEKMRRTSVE

Chain of Aurora kinase C (Homo sapiens) (Q9UQB9 whole entry): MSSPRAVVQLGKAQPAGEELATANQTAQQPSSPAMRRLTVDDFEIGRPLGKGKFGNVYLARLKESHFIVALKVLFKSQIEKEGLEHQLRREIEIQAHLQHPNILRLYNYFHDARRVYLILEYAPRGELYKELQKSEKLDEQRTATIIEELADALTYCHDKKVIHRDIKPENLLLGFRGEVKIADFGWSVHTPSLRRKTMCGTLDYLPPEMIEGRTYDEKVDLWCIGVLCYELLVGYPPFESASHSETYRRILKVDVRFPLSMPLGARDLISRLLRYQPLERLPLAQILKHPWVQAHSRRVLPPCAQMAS
Chain of Casein kinase I isoform gamma-3 (Homo sapiens) (Q9Y6M4 whole entry, looked up, canonical isoform): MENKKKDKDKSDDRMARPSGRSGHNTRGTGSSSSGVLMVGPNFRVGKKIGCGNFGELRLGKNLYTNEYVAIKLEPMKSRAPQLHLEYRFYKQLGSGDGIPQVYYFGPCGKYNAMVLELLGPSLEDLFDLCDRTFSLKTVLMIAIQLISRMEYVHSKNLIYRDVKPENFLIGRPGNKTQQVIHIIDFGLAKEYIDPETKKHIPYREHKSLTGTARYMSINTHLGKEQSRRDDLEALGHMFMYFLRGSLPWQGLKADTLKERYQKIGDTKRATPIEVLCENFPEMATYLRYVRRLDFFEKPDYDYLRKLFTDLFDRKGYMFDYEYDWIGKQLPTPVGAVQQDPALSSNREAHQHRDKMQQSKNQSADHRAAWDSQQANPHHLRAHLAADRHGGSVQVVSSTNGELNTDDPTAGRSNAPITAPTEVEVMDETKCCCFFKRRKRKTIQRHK
Chain of Mitogen-activated protein kinase 1 (Homo sapiens) (P28482 whole entry): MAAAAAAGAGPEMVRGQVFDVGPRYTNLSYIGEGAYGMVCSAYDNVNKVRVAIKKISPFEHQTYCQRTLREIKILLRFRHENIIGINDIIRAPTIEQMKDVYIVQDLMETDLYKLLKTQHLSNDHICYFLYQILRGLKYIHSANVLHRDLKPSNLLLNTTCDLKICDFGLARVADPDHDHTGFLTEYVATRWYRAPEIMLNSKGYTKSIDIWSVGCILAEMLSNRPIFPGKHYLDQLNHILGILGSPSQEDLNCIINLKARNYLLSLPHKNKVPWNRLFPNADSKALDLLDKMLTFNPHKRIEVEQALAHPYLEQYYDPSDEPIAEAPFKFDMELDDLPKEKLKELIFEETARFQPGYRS
Chain of Tyrosine-protein kinase ZAP-70 (Homo sapiens) (P43403 whole entry): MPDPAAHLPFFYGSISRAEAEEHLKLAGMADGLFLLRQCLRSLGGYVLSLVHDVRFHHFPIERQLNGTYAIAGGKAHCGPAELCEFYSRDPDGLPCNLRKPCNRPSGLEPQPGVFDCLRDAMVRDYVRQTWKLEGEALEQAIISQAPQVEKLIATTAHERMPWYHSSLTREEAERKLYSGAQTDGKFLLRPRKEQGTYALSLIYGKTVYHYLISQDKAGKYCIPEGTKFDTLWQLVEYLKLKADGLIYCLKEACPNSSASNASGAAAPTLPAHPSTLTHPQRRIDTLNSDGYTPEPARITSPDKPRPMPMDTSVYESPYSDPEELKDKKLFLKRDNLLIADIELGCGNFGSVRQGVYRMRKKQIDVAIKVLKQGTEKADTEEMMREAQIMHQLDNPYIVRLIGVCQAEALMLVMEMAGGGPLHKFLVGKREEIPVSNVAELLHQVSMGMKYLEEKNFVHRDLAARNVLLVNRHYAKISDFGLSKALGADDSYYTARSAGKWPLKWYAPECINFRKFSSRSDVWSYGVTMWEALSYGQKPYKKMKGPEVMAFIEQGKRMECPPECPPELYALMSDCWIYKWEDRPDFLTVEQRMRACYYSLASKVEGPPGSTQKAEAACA
Chain of Dual specificity protein kinase CLK4 (Homo sapiens) (Q9HAZ1 whole entry, looked up): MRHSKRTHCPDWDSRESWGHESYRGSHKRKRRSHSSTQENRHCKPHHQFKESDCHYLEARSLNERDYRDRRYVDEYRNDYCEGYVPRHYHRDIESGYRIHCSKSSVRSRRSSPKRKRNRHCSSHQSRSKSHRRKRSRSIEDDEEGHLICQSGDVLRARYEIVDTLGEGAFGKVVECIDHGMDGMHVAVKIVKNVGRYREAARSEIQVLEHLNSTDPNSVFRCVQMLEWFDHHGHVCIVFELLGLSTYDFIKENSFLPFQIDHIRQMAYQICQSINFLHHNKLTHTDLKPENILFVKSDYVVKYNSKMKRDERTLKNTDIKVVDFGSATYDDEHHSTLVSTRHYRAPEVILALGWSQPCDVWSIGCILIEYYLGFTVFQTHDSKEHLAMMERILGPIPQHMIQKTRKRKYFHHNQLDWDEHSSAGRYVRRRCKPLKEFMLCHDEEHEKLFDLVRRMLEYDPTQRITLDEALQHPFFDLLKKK

Compound: O=C(Nc1cccnc1)c1cc(-c2ccnc(F)c2)ccc1OCc1ccccc1
- Activity [1]: 26%
- Activity [2]: 46%
- Activity [3]: 113%
- Activity [4]: 121%
- Activity [5]: 50%
- Activity [6]: 53%
- Activity [7]: 46%
- Activity [8]: 75%
- Activity [9]: 76%
- Activity [10]: 105%
- Activity [11]: 115%
- F (Mus musculus): 12.2%
- Activity [12]: 103%
- Activity [13]: 75%
- Activity [14]: 23%
- inhibition [15]: Active
